# Hits are enriched below; roughly 2.1% of the tested compounds scored in any of these assays.
# ZTA DNA inh: ZTA (EBV) inhibition in EBNA-1 counter-screen; ZTA-DNA binding, fluorescence polarization; inhibition, % at 11 µM; 320,000 compounds, 0.15% hits; P03206; AID 2234; in the data active = inhibition above about 33%
# EBNA-1 inh: blocks EBNA-1 binding to DNA; EBNA-1 DNA binding, fluorescence polarization; inhibition, % at 14.8 µM; 300,000 compounds, 0.34% hits; AID 1950; in the data active = inhibition above about 28%
# HCV NS3 hel inh: blocks Hepatitis C virus NS3 helicase unwinding; 290,000 compounds, 0.56% hits; inhibition, % at 10.9 µM; NS3 helicase DNA unwinding, Cy5 molecular beacon fluorescence;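 active = inhibition above the mean of all tested compounds plus 3 SD, set per campaign, cut at about 35% in these data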;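 note: 0% = DMSO wells and 100% = thioflavine S control wells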
#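 Assay system: hepatitis C virus NS3 helicase domain fragment enzyme. Also added: annealed dual-labelled DNA beacon duplex, ATP-started. Timing: 1 h reaction at 25 °C, ATP-initiated. Technique: Cy5 fluorescence at 0 and 60 min, beacon hairpin quenching. Evaluation: % inhibition of unwinding. Replication: one well per compound.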
# eIF4H FP inh: inhibitors of RNA binding by human eIF4H. Q15056. eIF4H fluorescence polarization binding assay. inhibition, % at 35 µM. 290,000 compounds, 0.94% hits. AID 2012;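 note: calls also rest on retests at 20 µM and on dose response follow-up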
# MLLE-PAM2 inh: blocks PAM2 peptide binding to the PABP1 MLLE domain | GST-MLLE / FITC-PAM2 fluorescence polarization | P11940 | 360,000 compounds, 0.36% hits | inhibition, % at 20 µM; in the data active = inhibition above about 35%, passing the limit was not always enough;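 note: plate controls were DMSO wells with GST-MLLE for no effect and wells lacking GST-MLLE protein for full effect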
# Target sequence (P11940 whole entry, looked up, the tested form may be a part): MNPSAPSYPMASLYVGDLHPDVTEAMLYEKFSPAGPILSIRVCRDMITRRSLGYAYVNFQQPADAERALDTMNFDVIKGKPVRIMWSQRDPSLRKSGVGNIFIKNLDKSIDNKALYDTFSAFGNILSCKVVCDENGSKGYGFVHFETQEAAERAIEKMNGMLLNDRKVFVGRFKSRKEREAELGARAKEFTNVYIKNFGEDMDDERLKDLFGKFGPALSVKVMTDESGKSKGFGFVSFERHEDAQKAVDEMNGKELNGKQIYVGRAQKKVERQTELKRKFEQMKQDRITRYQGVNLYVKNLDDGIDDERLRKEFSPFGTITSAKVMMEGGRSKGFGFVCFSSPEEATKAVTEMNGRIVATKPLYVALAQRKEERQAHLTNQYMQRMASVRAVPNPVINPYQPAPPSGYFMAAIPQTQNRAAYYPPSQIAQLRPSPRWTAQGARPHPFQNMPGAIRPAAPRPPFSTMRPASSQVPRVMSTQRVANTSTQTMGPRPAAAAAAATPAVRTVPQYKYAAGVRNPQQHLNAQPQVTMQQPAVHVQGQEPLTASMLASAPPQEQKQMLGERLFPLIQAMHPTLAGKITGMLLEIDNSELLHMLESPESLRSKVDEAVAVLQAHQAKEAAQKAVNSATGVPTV
# PABP FP inh: blocks human PABP binding to poly(A) RNA; fluorescence polarization; inhibition, % at 35 µM; 290,000 compounds, 1% hits; P11940;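 note: calls also rest on retests at 20 µM and on dose response follow-up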
# NS3 helicase cf: HCV NS3 helicase inhibition, confirmation assay; shares compounds with HCV NS3 hel inh; NS3 helicase DNA unwinding, Cy5 molecular beacon fluorescence; inhibition, % at 10.9 µM; 1,600 compounds, 31% hits; AID 1943;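 active = inhibition above the mean of all tested compounds plus 3 SD, cutoff set per campaign, cut at about 36% in these data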
# DNA FID counter: intercalator displacement, NS3 helicase counter-screen | shares compounds with HCV NS3 hel inh | inhibition, % at 7.9 µM | 1,600 compounds, 4% hits | DNA fluorescent intercalator displacement, fluorescence | AID 1945; in the data active = inhibition above about 37%;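 note: 0% = vehicle and 100% = reference compound; higher means more displacement of ethidium bromide from the DNA hairpin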
# DNA FID DR: counter-screen for HCV NS3 helicase inhibitors: DNA intercalator displacement dose response. shares compounds with HCV NS3 hel inh. fluorescent intercalator displacement from DNA, fluorescence. IC50, µM. 120 tested, under 10 active
# * hit, by the source's call; ? = inconclusive; . = not tested or not shown; + = active, no number. Unless noted, the rule behind the calls is not given here.
SMILES,ZTA DNA inh,EBNA-1 inh,HCV NS3 hel inh,eIF4H FP inh,MLLE-PAM2 inh,PABP FP inh,NS3 helicase cf,DNA FID counter,others
CNC(C)C#Cc1ccc2sc3cccc(OC)c3c(=O)c2c1 (configuration not stated),11,-4,39*,0,-14,4,19,7,
N#Cc1c(-c2ccncc2)c2c([nH]c1=S)CCCC2,3,-2,5,-3,27,-2,.,.,
CS(=O)(=O)N1N=C(c2ccco2)CC1c1ccccc1Cl (configuration not stated),0,8,36*,-7,-17,-7,-19,-9,
CC1=NN(c2ccc(C(=O)O)cc2)C(=O)/C1=C/c1ccc(-c2ccccc2F)o1,-8,-1,39*,28,33,18,-7,3,
Cc1ccc2cc(C3CC(c4ccco4)=NN3C(=O)CCCC(=O)O)c(Cl)nc2c1 (configuration not stated),-6,4,51*,68,24,42,-30,-38,
CC(C)CNC(CC(=O)Nc1cccc([N+](=O)[O-])c1)C(=O)O (configuration not stated),-10,-12,1,-4,0,14,.,.,
Cc1nn(CC(=O)NCCc2cccs2)c(=O)c2nn(-c3ccccc3)c(C)c12,-6,-4,49*,8,-9,3,-10,-25,
Cc1nc(-c2cccnc2)sc1C(=O)N/N=C/c1ccccc1Cl,6,-7,0,-9,4,7,.,.,
O=C(NC(Cc1ccccc1)C(=O)N1CCN(c2ccccn2)CC1)c1ccco1 (configuration not stated),-12,6,49*,-2,-5,2,-11,-17,
Cc1ccccc1OCc1nnc(SC(C)C(=O)O)n1Cc1ccccc1 (configuration not stated),-12,-6,7,-3,-144,2,.,.,
O=C(Cc1ccccc1)N1CCN(C(=O)c2ccco2)CC1,0,18,0,-2,9,-8,.,.,
O=C1NN(c2ccccc2)C(=O)/C1=C/c1ccc(Sc2cccc3ccccc23)o1,8,8,53*,79,13,-2,75*,17,DNA FID DR=>79
COc1ccc(-c2cc(CCCC(=O)NCCc3ccccc3)no2)cc1,6,-9,-10,-2,3,16,.,.,
CCOC(=O)c1c(NC(=O)C2C3CCC(O3)C2C(=O)O)sc(C)c1-c1ccc(F)cc1 (configuration not stated),-11,-3,55*,6,11,2,61*,-12,
CCC(C(=O)O)n1nnc(-c2ccc(-c3ccc(OC)cc3)cc2)n1 (configuration not stated),11,-13,39*,-7,1,2,62*,-21,DNA FID DR=>79
Cc1cc(C)c(-c2csc(NC(=O)C3=COCCO3)n2)cc1C,6,-13,.,.,3,.,.,.,
COC(=O)C1=C(O)/C(=C\c2ccc(CNS(=O)(=O)c3ccc(Cl)cc3)o2)N=C1C,4,13,40*,?,-12,-12,14,-10,
COc1ccc(/C=c2\s/c(=C/C(=O)c3ccc(C)cc3)[nH]c2=O)cc1OC,4,-5,59*,?,-134,-5,11,4,
CC(=O)c1cc(C)ccc1OC(=O)c1ccncc1,3,5,3,-4,1,2,.,.,
O=C(CCc1nc2ccccc2c(=O)[nH]1)OCC(=O)N1CCc2ccccc21,9,4,70*,-2,-12,0,-14,-18,
Cc1ccc(-c2cc(C(=O)O)c3cc(Br)ccc3n2)s1,.,.,38*,-3,-11,19,37*,-6,
CC(C)c1ccc(OCC(=O)NC(Cc2c[nH]c3ccccc23)C(=O)O)cc1 (configuration not stated),1,0,48*,10,-13,-2,62*,-40,
Nc1c(C(=O)NCC2CCCO2)sc2nc3c(c(-c4ccco4)c12)CC/C3=C\c1ccco1 (configuration not stated),.,.,51*,110*,-34,2,88*,19,DNA FID DR=>79
CCCOc1ccc2ccccc2c1/C=C1\SC(=O)NC1=O,5,-14,36*,8,-17,8,30,-21,
COc1ccc(CN(C(=O)Cc2c[nH]c3ccccc23)C(C(=O)NC2CCCCC2)c2ccc(C)o2)cc1 (configuration not stated),-13,-8,65*,-5,-4,3,11,-22,
SMILES,ZTA DNA inh,EBNA-1 inh,HCV NS3 hel inh,eIF4H FP inh,MLLE-PAM2 inh,PABP FP inh,NS3 helicase cf,DNA FID counter,others
Cc1ccc(-c2ccc(C(=O)O)o2)cc1Cl,15,8,31,3,9,12,.,.,
CC(C)(C)c1ccc2c(c1)OC(C(=O)N/N=C/c1ccc([N+](=O)[O-])o1)CO2 (configuration not stated),7,-8,51*,10,-7,17,-17,2,
CC(=O)c1ccc(NC(=O)C(C)n2nc(-c3ccccc3)c3cc(Cl)ccc32)cc1 (configuration not stated),3,-3,1,-7,1,-3,.,.,
Cc1c(C(=O)OCC(C)C)[nH]c2c1C(=O)CC(c1ccco1)C2 (configuration not stated),14,4,37*,22,-12,-16,-11,-10,
O=C(/C=C(\O)c1ccccc1)C(=O)NNC(=O)c1ccccc1,17,4,16,-11,0,5,.,.,
O=c1c2ccccc2nc(/C=C/c2cc(Br)ccc2O)n1CCO,19,5,.,.,-28,.,.,.,
COc1ccc(C(=O)N(Cc2ccco2)Cc2cc3cc(C)ccc3[nH]c2=O)cc1OC,-20,-1,6,.,-13,.,.,.,
O=C1CCCC2=C1C(c1ccc(Br)cc1)c1c([nH]c(=S)[nH]c1=O)N2 (configuration not stated),5,9,20,17,11,26,.,.,
Cc1noc(/C=C/c2ccco2)c1S(=O)(=O)N1CCC(C(=O)NCc2ccco2)CC1,-8,9,11,4,-14,6,.,.,
Cc1ccc(NC(=O)COC(=O)c2ccc(C)c(S(=O)(=O)N3CCOCC3)c2)cc1,.,.,.,.,0,.,.,.,
CC(=O)N1N=C(c2ccco2)CC1c1cc2cc(C)ccc2nc1Cl (configuration not stated),10,1,3,-5,-8,-7,.,.,
COC(=O)N/N=C/c1cc(C)n(-c2ccc(F)cc2)c1C,5,-14,42*,9,0,-11,-5,15,
CCCCN(CC)CCNC(=O)c1cn(-c2ccc(Cl)cc2)c(=O)c2ccccc12,2,-1,-19,-2,0,-6,.,.,
Cc1cc2nc3ccc(=[N+](C)C)cc-3sc2cc1N,.,.,58*,?,18,?,78*,107*,
CC(=O)COC(=O)C1CCN(S(=O)(=O)c2cc([N+](=O)[O-])ccc2Cl)CC1,4,7,5,36,-13,9,.,.,

# Screening results as filed in PubChem BioAssay.
